Test system: MS2 coat protein
Test: apparent Kd, MS2 coat protein; higher = weaker binding; RNA-MaP array; FMN 200 µM where present
Method in brief: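 Green signal was scaled to red-channel RNA signal and control-cluster median Fmax, and the apparent Kd was taken as the median of filtered per-cluster binding-curve fits. The binding series used SNAP-549-labelled MS2 coat protein from 0.7 or 1.5 nM, doubling to 3 µM, on designs transcribed by stalled E. coli RNA polymerase on Illumina sequencing-chip clusters. Each series ran without and then with constant ligand in 100 mM Tris-HCl pH 7.5, 80 mM KCl, 4 mM MgCl2, BSA, DTT, yeast tRNA and Tween-20.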

[1] = designed as: ON switch for flavin mononucleotide, no ligand
[2] = ligand present: flavin mononucleotide, designed as: ON switch for flavin mononucleotide
[3] = designed as: OFF switch for flavin mononucleotide, no ligand
[4] = ligand present: flavin mononucleotide, designed as: OFF switch for flavin mononucleotide

| Sequence | apparent Kd [1] [nM] | apparent Kd [2] [nM] | apparent Kd [3] [nM] | apparent Kd [4] [nM] |
| --- | --- | --- | --- | --- |
| CUUUAUCACUAUACAUGAGGAUCACCCAUGUUAUCAUCAUGAGAGGAUAUCGUAUUUGGAUUUUUCGAGAAGGCUCUAUUGUAU | 152 | 53.9 | – | – |
| CUUUGCGUUAGAGGAUAUAUUGUGUGUUACACAAUAGAAGGCUAAACAAACAUGAGGAUCACCCAUGUUGUCCAUGUCGUCGGC | 16.8 | 21 | – | – |
| CUUUUAUAAUAGAAGGUAGACUUUAAGUGGAUCACCCAUGUGUAGGUACUAAGGAUAUGUAGUUACAUGAGGAUCACCCAUGUU | 172 | 143 | – | – |
| CUUUUAUAAUAGAAGGUUGACUUUAAGUGGAUCACCCAUGUGUAGGUACAAAGGAUAUGUAGUUACAUGAGGAUCACCCAUGUU | 306 | 201 | – | – |
| CUUUUGGCAGGAUAUGCUUUUUUUGACAUGAGGAUCACCCAUGUGAUGCAUUUUGGGUUUGCAGAAGGGCCUGAGU | – | – | 63.5 | 87.5 |
| CUUUUGUGAGGAUAUCAGGUGUGCUAGCGUACUGGUACAUCUGAGAAGGCACAUGAGGAUCACCCAUGUUCCUU | – | – | 13.4 | 29.2 |
| CUUUUGUGAGGAUAUCAGUAGUAAAAAAAUAAAAUUACUACUGAGAAGGCACAUGAGGAUCACCCAUGUUCCUC | – | – | 30.7 | 237 |
| CUUUUGUGAGGAUAUCAGUAGUAAAAUAAUAAAAUUACUACUGAGAAGGCACAUGAGGAUCACCCAUGUUCCUC | – | – | 32.5 | 174 |
| CUUUUGUGAGGAUAUCAGUAGUAAAUAAAUAUAAUUACUACUGAGAAGGCACAUGAGGAUCACCCAUGUUCCUC | – | – | 39.7 | 274 |
| CUUUUGUGAGGAUAUCAGUAGUAAAUUAAUAAAAUUACUACUGAGAAGGCACAUGAGGAUCACCCAUGUUCCUU | – | – | 14.5 | 29.5 |
| CUUUUGUGAGGAUAUUAGUAUUAAAUAAAUAAAAUUACUACUGAGAAGGCACAUGAGGAUCACCCAUGUUCCUC | – | – | 30.3 | 131 |
| CUUUUUUUUGUGAGGAUAUACUGUUAUUAAAGUUAGUAGAAGGUACAUGAGGAUCACCCAUGUUAAUUACUCUA | – | – | 14.1 | 14.9 |
| GAAAAACAUGAGGAUCACCCAUGUAGAAAUAUGGGAGGAUAUACAAAGACGAAAGUCAAAGUAGAAGGCCUAAAAG | 125 | 31 | – | – |
| GAAAAACAUGAGGAUCACCCAUGUAGAAAUAUGGGAGGAUAUACAAAGUCGAAAGACAAAGUAGAAGGCCUAAAAG | 146 | 26.9 | – | – |
| GAACUGAAGCAUAGCUUUAGUCGUACAUGAGGAUCACCCAUGUAGGAUAUGGUAGGCUUAGCUUACUAGAAGGAUAGAGUGAUC | – | – | 140 | 66.8 |
| GAACUGAAGCAUGGCUUUAGUCGUACAUGAGGAUCACCCAUGUAGGAUAUGGUAGGCAUAGCUUACUAGAAGGAUAGAGUGAUC | – | – | 187 | 63.4 |
| GAAGACAUAGUUCAGGAUAUAGGAAUAGUCACAUGAGGAUCACCCAUGUGCAUUUAUAUGCGCACUUAGAAGGGAGGUAGUUAUC | 36.3 | 41 | – | – |
| GAAGCACGCAUUAACAUGAGGAUCACCCAUGUGAAAACACGUGAGGAUAUGGAUCUGAAGAAGAUCCAGAAGGCACCGUGCUAA | 5.44 | 4.78 | – | – |
| GAAGGGUAUGAGAAGGCAUAAUUUAUAUUACCACAUGUUUACAUGAGGAUCACCCAUGUUUCCUAUGAGGAUAUCAUACCGAGA | – | – | 12.4 | 12.7 |
| GAAGUUAGAGGAUAUACAUGAGGAUCACCCAUGUGUGUUGUGAACAAUGUAUGUUUAUGUAGAAGGCUAACUUC | – | – | 79.4 | 241 |
| GAAUAAUUGAUCCAAUUUUACAACAUGAGGAUCACCCAUGUGCAGGAUAUCGUGUGUGUUAUAUACGAGAAGGGCAAGAACUGU | – | – | 381 | 448 |
| GAAUAAUUGAUCCUUUUUUAUUACAUGAGGAUCACCCAUGUGCAGGAUAUCGAGAGUUUUAGAUUCGAGAAGGGCAAGAACUGU | – | – | 905 | 629 |
| GAAUUCGCAUGAGGAUAUGCACUCAUUUCAUGUGCAGAAGGUAUAACAUUAGACAUGAGGAUCACCCAUGUAUUGGUCAGUAAC | 15 | 13.4 | – | – |
| GACAUGAGGAUCACCCAUGUCCCUCCAGAAGGCUGGCGCGCGAAACCGAUCUCGGUUCCGGGCACAGAGGAUAUGGGCGGUUGG | 198 | 26.1 | – | – |
| GACAUGGUCCAGAAGGGCUAUCUAUUUAAGUACGAUUUAGAACAGCAUAGCAGGAUAUGGCUAACAUGAGGAUCACCCAUGUUC | 20.5 | 9.26 | – | – |
| GACGCUGACCGAGGAUAUACAAUAAAACAACAAACACCUCGUGUCAGAACAUGAGGAUCACCCAUGUAGAAGGCGGCAGGUCUA | – | – | 48.6 | 127 |
| GACGGUGAUGUAGGAUAUACGCUGGAUAACAGCGUAGAAGGACAUGAGGAUCACCCAUGUAAAGUGUCUCUAAAUAACACCGUC | – | – | 20.7 | 47.5 |
| GACUCGCGCACAGGAUAUCCACAGAGCGGACGUGGAGAAGGGUGACAUGAGGAUCACCCAUGUACGUGAGUCUAGAUCACUUCC | 52.4 | 31 | – | – |

| Sequence | apparent Kd [1] [nM] | apparent Kd [2] [nM] | apparent Kd [3] [nM] | apparent Kd [4] [nM] |
| --- | --- | --- | --- | --- |
| GACUCGCGCACAGGAUAUCCACGGAGCGGACGUGGAGAAGGGUGACAUGAGGAUCACCCAUGUACGUGAGUCUAGAUCACUUCC | 67.2 | 25 | – | – |
| GACUUGUCAGGAUAUCUUACAUAAACAUCGUAGUUACAAUUGGAGAAGGGACAUGAGGAUCACCCAUGUUUGCG | – | – | 25.1 | 29.3 |
| GAGAAGUCAGGAUAUGCAUGGCGGGACUUGCGUCGUGGCGUGCAGAAGGGACAUGAGGAUCACCCAUGUAAAGA | – | – | 53 | 49 |
| GAGACACAUGAGGAUCACCCAUGUGAGGAUAUCCGAAGGACCAAAUUAAGAAUUAAAGGGAGAAGGCACAUAAA | – | – | 27 | 25.9 |
| GAGCCUAAUGAGAAGGUGUGUAUAAAUUAUAUACAAGGAUAUCGGUCGAGCGUGUUGACAUGAGGAUCACCCAUGUUGAGGCUU | 7.86 | 5.29 | – | – |
| GAGGACUGAUAAUAAUGUAGAAAUACAUGAGGAUCACCCAUGUAGGAUAUCGUCAGGAAUACUGACGAGAAGGACAUACAGUCC | – | – | 16 | 23.2 |
| GAGGUAUUCGUAGGAUAUCCGUCGCCACCGUGUGGAGAAGGACGAACAUGAGGAUCACCCAUGUAUCAUGGUGUGGACGCUGUC | – | – | 61.8 | 61.7 |
| GAUAAACAUGAGGAUCACCCAUGUGAGGAUAUGCGUACGUUGUCCGUAGGCGACGUGCGCAGAAGGCGCAAGGU | – | – | 99.4 | 216 |
| GAUAGAGAGCAGGAUAUCUUGGAUAAGUAUUGUAGAGAAGGGCUCACAUGAGGAUCACCCAUGUGGUCCUAGAU | – | – | 14.2 | 34.2 |
| GAUAGGACAGAGAAGGUACGUGCUAGAGAUACUAGCAAAAUUUCCUCACAUGAGGAUCACCCAUGUAAGGAUAUCUGUCCUAUC | – | – | 4.44 | 4.8 |
| GAUAUGGGAGGAUAUGCAUAGAUAAAGAAACAUGUUCAACCACAUGAGGAUCACCCAUGUAGAAGGCCCAUAUC | – | – | 31.9 | 147 |
| GAUCCACAUGAGGAUCACCCAUGUGAGGAUAUGAUACUAUGUACUUCGGUACAUAGUAUCAGAAGGCACGGAUC | – | – | 27.1 | 31.6 |
| GAUCGUUCUGUUAGGAUAUGCUUUGGGCUUCCGCAGUAGAAGGAACAUGAGGAUCACCCAUGUCCGAUGCCGUC | – | – | 25.6 | 28.1 |
| GAUCUGAUAGGAUAUACAUGAGGAUCACCCAUGUGCGAGCUAGCGAAAGCUAGCUCAGGUAGAAGGGUCAGAUC | – | – | 12 | 15.5 |
| GAUGUAUUCGUAGGAUAUCCGUCGCCACCGUGUGGAGAAGGACGAACAUGAGGAUCACCCAUGUAUCAUGGUGUGGACGCUUUC | – | – | 287 | 315 |
| GAUUAACAUGAGGAUCACCCAUGUGAGGAUAUGGAAUGGCUCACUUUUCGAUUCCCGUCUAGAAGGCACAUCUU | – | – | 54.6 | 53.3 |
| GAUUAUAAGUAAGGAUAUGUAUAUGAAACAUAUACAGAAGGUACAUGAGGAUCACCCAUGUUCUUGCAGCGUGAAUAUGUAAUC | – | – | 19.1 | 28.5 |
| GAUUCGGGAGGAUAUACAUGAGGAUCACCCAUGUGUUUUUUGUGUGUUUUGUUAUCGUGUAGAAGGUUUGGGUC | – | – | 117 | 172 |
| GAUUUACAUGAGGAUCACCCAUGUGAGGAUAUUGGGCUAGCAGAGUGAAUUCGCUGUCCAAGAAGGUACUGGAA | – | – | 32.6 | 32.5 |
| GCAAACAUGAGGAUCACCCAUGUCGGCUAUAAGUCCGCUCACAGAAGGGAUACGCCGGCAGGUGAUCAGGAUAUGUGGGCGCGC | 239 | 16.5 | – | – |
| GCAAAGCCUGACAUGAGGAUCACCCAUGUUAGAUUGUUAUGUCAGGAUAUUGUCUAGAAACUAGACAAGAAGGGAUGCUUUGCC | 734 | 51.3 | – | – |
| GCAAAGCCUGACAUGAGGAUCACCCAUGUUAGAUUGUUAUGUCAGGAUAUUGUCUAGACCCUAGACAAGAAGGGAUGCUUUGCU | 371 | 26.9 | – | – |
| GCAACGCCUGACAUGAGGAUCACCCAUGUUAGAUUGUUAUGUCAGGAUAUUGUCGCUAAAGGUGAUGAGAAGGGAUAUGUUGCU | 1180 | 71 | – | – |
| GCAACGCCUGACAUGAGGAUCACCCAUGUUAGAUUGUUAUGUCAGGAUAUUGUCUCGAAACGAGACGAGAAGGGAUAUGUUGCU | 1110 | 39 | – | – |
| GCAAGAACGGGUCAGUCCCAGAUGAGAAGGGUAGGUGGCGAUGAGUACAUGAGGAUCACCCAUGUACAGGAUAUCAUCAUUGUA | – | – | 7.63 | 8.66 |
| GCAAGUACGAGAGGAUAUUGACAUGAGGAUCACCCAUGUAUUUGGGAGUGUUCACUGAAUUCUUACGAGAAGGCUCGUACAUGC | – | – | 246 | 232 |
| GCACCUUUAUUUGAACCGAUACGAACAUGAGGAUCACCCAUGUAGGAUAUGCUAAAAGUUGUGUUGCAGAAGGACAUUUAGUGC | – | – | 9.36 | 8.98 |
